Measured values: article PMC10077566 (ACS Omega, 2023)

Assays:
[1] = target: FABP3 (U-138-MG cells) (Homo sapiens, UniProt P05413); assay: FABP3-mediated internalization, antibody labeling and FACS; assay type: cell-based; details: serum-free, 10 μM, FACS, Coralite 594-conjugated FABP3 antibody
Method in brief: (§1)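 Cells were kept in serum-free neuronal basal medium with B27 and seeded at 1×10^4 cells/well in 6-well plates, then left to spread for 4 h at 37 °C, 5% CO2. They were incubated with Coralite 594-conjugated anti-FABP3 mouse antibody, then with the test compound (10 μM) for 24 h. Cells were trypsinized, pelleted at […] for 5 min, resuspended in FACS buffer and filtered. Flow cytometry used 582 nm excitation.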

[2] = target: FABP3 (U-87-MG cells) (Homo sapiens, UniProt P05413); assay: as above; assay type: cell-based; details: serum-free, 10 μM, FACS, Coralite 594-conjugated FABP3 antibody
Chain of FABP3 (U-87-MG cells) (P05413 whole entry): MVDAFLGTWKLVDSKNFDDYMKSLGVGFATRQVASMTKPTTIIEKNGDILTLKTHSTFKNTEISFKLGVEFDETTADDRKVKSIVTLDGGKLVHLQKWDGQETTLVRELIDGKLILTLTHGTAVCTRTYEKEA
Method in brief: as §1

[3] = tested on: U-87-MG cells; assay: Annexin V FITC-propidium iodide apoptosis assay, FACS; assay type: cell-based, human; details: Annexin V FITC/PI quadrant
[4] = tested on: primary mouse neurons; assay: MTT cytotoxicity / cell viability, noncancer cells; assay type: cell-based; details: 24 h, n = 3
Method in brief: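 Primary mouse neurons were grown in serum-free DMEM/F12-based neural medium with L-glutamine, HEPES, penicillin/streptomycin and supplement. They were plated at 1×10^4 cells/well and allowed to spread for 24 h at 37 °C, 5% CO2, then treated with the test compound at 2 or 10 μM for 24 h. MTT was added for 4 h, then solubilizing solution for 4 h. Absorbance was read at 560 and 590 nm. Runs were in triplicate, with Student's t tests.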

[5] = tested on: U-87-MG spheroids; assay: Calcein-AM spheroid viability assay; assay type: cell-based, human; details: 10 μM, 24 h; six-day old spheroids, 10000 cells/well
Method in brief: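 Six-day-old U-87-MG spheroids seeded at 10000 cells/well in U-bottom low-attachment 24-well plates from monolayers grown to 70% confluence, in serum-free B27 neuronal basal medium or FBS-supplemented EMEM, with medium changed every 3 days. Exposed to the test compound at 10 μM for 24 h, moved to a fresh plate, washed three times with assay buffer, then stained with 3 μM Calcein-AM for 1 h at 37 °C. Imaged by fluorescence.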

Chain of FABP3 (U-138-MG cells) (P05413 whole entry): as above

Compound | FABP3-mediated internalization [1] | FABP3-mediated internalization [2] | necrotic cells ([3]; 2 μM) [%] | necrotic cells ([3]; 10 μM) [%] | cell viability ([4]; 2 μM) [%] | cell viability ([4]; 10 μM) [%] | spheroid viability, Calcein-AM fluorescence [5]
ACGLSGLCVAK [A-COOP-K] | did not show internalization | did not show internalization |  |  |  |  | 
COc1cccc2c1C(=O)c1c(O)c3c(c(O)c1C2=O)C[C@@](O)(C(=O)CO)C[C@@H]3O[C@H]1C[C@H](N)[C@H](O)[C@H](C)O1 [DOX, doxorubicin] |  |  | 7.2 | 24 | 49.3 | 27.2 | scattered viable cells were seen throughout the spheroid
